# Reference: article PMC8553517 (ACS infectious diseases, 2021)
# Values joined by “and” are separate entries in the source; they are usually repeats but may differ in a detail not shown here. Equal values may be shown once.
# Tests used:
# [1] = test system: intracellular L. donovani; assay: L. donovani-infected macrophage assay; type: cell-based, Leishmania donovani; details: Leishmania donovani, Macrophage, read-out: IC50 against L. donovani
# J774 macrophages = assay: J774 macrophage toxicity assay; type: cell-based, mouse
# HepG2 cells = assay: HepG2 toxicity assay; type: cell-based
# [2] = molecular target: recombinant L. donovani CYP51 (Leishmania donovani, UniProt A0A3S7WRS7); assay: Fluorescence-based L. donovani CYP51 inhibition assay; type: biochemical
# L. donovani CYP51 = L. donovani CYP51 ligand binding spectra; set-up: species or system Leishmania donovani; details: titration of CYP51; absorbance maximum 431 nm, minimum 412–413 nm
# In short: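 Purified N-terminally truncated L. donovani CYP51 (CYP51-32c, His-tagged; purity by SDS-PAGE/anti-His Western blot, CO-difference spectra) at 0.5 µM, titrated in 30 mM potassium phosphate pH 7.4 with 0.1 mM EDTA and 20% glycerol. […], and sample-minus-reference difference spectra were recorded.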
# recombinant human CYP3A4 = recombinant human CYP3A4 (Homo sapiens, UniProt P08684); assay: Inhibition of recombinant human CYP3A4; type: in vitro ADME
# [3] = test system: L. donovani-infected female BALB/c mice; assay: Murine visceral leishmaniasis model; type: in vivo; details: three days after final dose
# In short: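 Female BALB/c mice infected with L. donovani; groups of four. Dosing by oral gavage for 5 consecutive days, starting one week post-infection. Test compound was given at 75 or 37.5 mg/kg/day in 50% PEG400/50% water. Reference drug miltefosine was given at 10 mg/kg/day in water. The vehicle control group received PEG-400. Liver parasitemia was determined three days after the final dose, reported as percent reduction (mean ± S.E.M.).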
# recombinant human CYP3A4, sequence (P08684 whole entry): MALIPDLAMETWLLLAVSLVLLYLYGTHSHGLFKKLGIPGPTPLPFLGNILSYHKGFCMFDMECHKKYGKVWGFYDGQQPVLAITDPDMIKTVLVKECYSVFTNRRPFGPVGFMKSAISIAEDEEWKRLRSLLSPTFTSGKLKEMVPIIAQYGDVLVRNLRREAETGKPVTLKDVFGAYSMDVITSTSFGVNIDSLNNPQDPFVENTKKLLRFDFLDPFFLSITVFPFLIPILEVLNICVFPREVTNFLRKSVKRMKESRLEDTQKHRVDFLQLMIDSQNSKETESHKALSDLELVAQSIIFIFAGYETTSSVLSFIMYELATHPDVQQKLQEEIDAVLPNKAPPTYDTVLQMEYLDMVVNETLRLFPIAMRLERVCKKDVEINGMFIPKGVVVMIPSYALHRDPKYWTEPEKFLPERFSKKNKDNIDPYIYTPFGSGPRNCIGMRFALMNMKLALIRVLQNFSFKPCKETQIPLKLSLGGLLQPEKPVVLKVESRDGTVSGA
smiles,measurement,setting,value
"CC(C)Oc1cc(OCCCCCCCCn2ccnc2)ccc1NC(=N)c1ccccn1 [Compound 24c, N-(4-((8-(1H-imidazol-1-yl)octyl)oxy)-2-isopropoxyphenyl) picolinimidamide]",IC50,[1],530 ± 50 nM
same,Selectivity index (IC50 vs. mammalian cell line/IC50 vs. L. donovani),J774 macrophages; J774 macrophages vs. intracellular L. donovani,13
same,IC50,"J774 macrophages; Mus musculus, J774, read-out: IC50 against J774 macrophages",6800 ± 200 nM
same,Selectivity index (IC50 vs. mammalian cell line/IC50 vs. L. donovani),HepG2 cells; HepG2 cells vs. intracellular L. donovani,23
same,IC50,"HepG2 cells; Homo sapiens, HepG2, 72 h, read-out: IC50 against HepG2",12000 ± 2000 nM
same,IC50,[2],330 ± 10 nM
same,CYP51 binding spectrum type,L. donovani CYP51,typical Type II binding spectra
same,IC50,recombinant human CYP3A4,80 ± 9 nM
same,Reduction in liver parasitemia,[3]; 37.5 mg/kg/day × 5 p.o.,17 ± 5%
same,Reduction in liver parasitemia,"[3]; 75 mg/kg/day × 5 p.o., mean ± S.E.M.",33% and 33 ± 7%
